Reference: ChEMBL document CHEMBL4196145, “Antitumor Activity of Diterpenoids from Jatropha gossypiifolia: Cell Cycle Arrest and Apoptosis-Inducing Activity in RKO Colon Cancer Cells” (J Nat Prod, 2018)
The source made the active and inactive calls. The calls are words filed in the database; no cut-off is given here.

How the values were obtained:
RKO [1] = experiment: Cell cycle arrest in human RKO cells assessed as accumulation at G2/M phase at 5.2 uM after 24 hrs by propidium iodide staining based flow cytometry (reference value: 10.97%); type: functional
RKO [2] = experiment: Induction of apoptosis in human RKO cells assessed as early apoptotic cells at 5.2 uM after 24 hrs by annexin V-FITC/propidium iodide staining based flow cytometry (reference value: 1.98%); type: functional
In short: (§1)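 Annexin V-FITC/PI kit assay. RKO cells were treated for 24 h at 37 °C with compound, DMSO or 5-FU, collected and washed twice with PBS. They were resuspended in binding buffer and stained with annexin V-FITC and PI for 20 min at 37 °C in the dark. Flow cytometry was run immediately, with viable, early/late apoptotic and necrotic fractions read.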

RKO [3] = experiment: Induction of apoptosis in human RKO cells assessed as necrotic cells at 5.2 uM after 24 hrs by annexin V-FITC/propidium iodide staining based flow cytometry (reference value: 0.035%); type: functional; in short: as §1
RKO [4] = experiment: Induction of apoptosis in human RKO cells assessed as late apoptotic cells at 2.6 uM after 24 hrs by annexin V-FITC/propidium iodide staining based flow cytometry (reference value: 3.91%); type: functional; in short: as §1
RKO [5] = experiment: Cell cycle arrest in human RKO cells assessed as accumulation at S phase at 2.6 uM after 24 hrs by propidium iodide staining based flow cytometry (reference value: 37.89%); type: functional
RKO [6] = experiment: Cell cycle arrest in human RKO cells assessed as accumulation at G1 phase at 2.6 uM after 24 hrs by propidium iodide staining based flow cytometry (reference value: 51.13%); type: functional
RKO [7] = experiment: Induction of apoptosis in human RKO cells assessed as nuclear condensation at 2.6 to 5.2 uM after 24 hrs by DAPI staining based fluorescence microscopy; type: functional, cell-based
RKO [8] = experiment: Induction of apoptosis in human RKO cells assessed as viable cells at 5.2 uM after 24 hrs by annexin V-FITC/propidium iodide staining based flow cytometry (reference value: 94.1%); type: functional; details: read-out: Activity; in short: as §1
RKO [9] = experiment: Induction of apoptosis in human RKO cells after 24 hrs by annexin V-FITC/propidium iodide staining based flow cytometry; type: functional, cell-based; in short: as §1
RKO [10] = experiment: Induction of apoptosis in human RKO cells assessed as early apoptotic cells at 2.6 uM after 24 hrs by annexin V-FITC/propidium iodide staining based flow cytometry (reference value: 1.98%); type: functional; in short: as §1
RKO [11] = experiment: Growth inhibition of human RKO cells after 48 hrs by CCK-8 assay; type: functional, cell-based
In short: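 CCK-8 (WST-8) was then added for 1 h at 37 °C and optical density read at 450 nm. Survival was expressed relative to untreated control wells and IC50 calculated. Three independent experiments.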

LoVo = experiment: Growth inhibition of human LoVo cells after 48 hrs by CCK-8 assay; type: functional, cell-based
RKO [12] = experiment: Induction of apoptosis in human RKO cells assessed as viable cells at 2.6 uM after 24 hrs by annexin V-FITC/propidium iodide staining based flow cytometry (reference value: 94.1%); type: functional; details: read-out: Activity; in short: as §1
RKO [13] = experiment: Induction of apoptosis in human RKO cells assessed as nuclear fragmentation at 2.6 to 5.2 uM after 24 hrs by DAPI staining based fluorescence microscopy; type: functional, cell-based
RKO [14] = experiment: Cell cycle arrest in human RKO cells assessed as accumulation at G2/M phase at 2.6 uM after 24 hrs by propidium iodide staining based flow cytometry (reference value: 10.97%); type: functional
RKO [15] = experiment: Induction of apoptosis in human RKO cells assessed as necrotic cells at 2.6 uM after 24 hrs by annexin V-FITC/propidium iodide staining based flow cytometry (reference value: 0.035%); type: functional; in short: as §1
RKO [16] = experiment: Cell cycle arrest in human RKO cells assessed as accumulation at S phase at 5.2 uM after 24 hrs by propidium iodide staining based flow cytometry (reference value: 37.89%); type: functional
RKO [17] = experiment: Induction of apoptosis in human RKO cells assessed as late apoptotic cells at 5.2 uM after 24 hrs by annexin V-FITC/propidium iodide staining based flow cytometry (reference value: 3.91%); type: functional; in short: as §1
RKO [18] = experiment: Induction of apoptosis in human RKO cells at 5.2 uM after 24 hrs by DAPI staining based fluorescence microscopy; type: functional, cell-based
RKO [19] = experiment: Antimigratory activity against human RKO cells at 2.6 to 5.2 uM after 48 hrs by wound healing based inverted microscopy; type: functional, cell-based
In short: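 Scratch-wound assay. RKO monolayers above 90% confluence were scratched with a sterile pipette tip and debris rinsed off with PBS. Cells were then kept in MEM with 2% FBS at 37 °C with compound, DMSO vehicle or 5-FU. Wounds were photographed by inverted microscopy at 0 and 48 h, and scratch area was compared with the original wound.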

RKO [20] = experiment: Cell cycle arrest in human RKO cells assessed as accumulation at G1 phase at 5.2 uM after 24 hrs by propidium iodide staining based flow cytometry (reference value: 51.13%); type: functional
RKO [21] = experiment: Induction of apoptosis in human RKO cells assessed as viable cells at 20.4 uM after 24 hrs by annexin V-FITC/propidium iodide staining based flow cytometry (reference value: 94.1%); type: functional; details: read-out: Activity
RKO [22] = experiment: Induction of apoptosis in human RKO cells assessed as early apoptotic cells at 20.4 uM after 24 hrs by annexin V-FITC/propidium iodide staining based flow cytometry (reference value: 1.98%); type: functional
RKO [23] = experiment: Induction of apoptosis in human RKO cells assessed as late apoptotic cells at 10.2 uM after 24 hrs by annexin V-FITC/propidium iodide staining based flow cytometry (reference value: 3.91%); type: functional
RKO [24] = experiment: Cell cycle arrest in human RKO cells assessed as accumulation at G1 phase at 20.4 uM after 24 hrs by propidium iodide staining based flow cytometry (reference value: 51.13%); type: functional
RKO [25] = experiment: Cell cycle arrest in human RKO cells assessed as accumulation at S phase at 10.2 uM after 24 hrs by propidium iodide staining based flow cytometry (reference value: 37.89%); type: functional
RKO [26] = experiment: Induction of apoptosis in human RKO cells assessed as late apoptotic cells at 20.4 uM after 24 hrs by annexin V-FITC/propidium iodide staining based flow cytometry (reference value: 3.91%); type: functional
RKO [27] = experiment: Cell cycle arrest in human RKO cells assessed as accumulation at G1 phase at 10.2 uM after 24 hrs by propidium iodide staining based flow cytometry (reference value: 51.13%); type: functional
RKO [28] = experiment: Cell cycle arrest in human RKO cells assessed as accumulation at G2/M phase at 20.4 uM after 24 hrs by propidium iodide staining based flow cytometry (reference value: 10.97%); type: functional
RKO [29] = experiment: Induction of apoptosis in human RKO cells assessed as necrotic cells at 20.4 uM after 24 hrs by annexin V-FITC/propidium iodide staining based flow cytometry (reference value: 0.035%); type: functional
RKO [30] = experiment: Induction of apoptosis in human RKO cells assessed as early apoptotic cells at 10.2 uM after 24 hrs by annexin V-FITC/propidium iodide staining based flow cytometry (reference value: 1.98%); type: functional
RKO [31] = experiment: Induction of apoptosis in human RKO cells assessed as necrotic cells at 10.2 uM after 24 hrs by annexin V-FITC/propidium iodide staining based flow cytometry (reference value: 0.035%); type: functional
RKO [32] = experiment: Cell cycle arrest in human RKO cells assessed as accumulation at G2/M phase at 10.2 uM after 24 hrs by propidium iodide staining based flow cytometry (reference value: 10.97%); type: functional
RKO [33] = experiment: Cell cycle arrest in human RKO cells assessed as accumulation at S phase at 20.4 uM after 24 hrs by propidium iodide staining based flow cytometry (reference value: 37.89%); type: functional
RKO [34] = experiment: Induction of apoptosis in human RKO cells assessed as viable cells at 10.2 uM after 24 hrs by annexin V-FITC/propidium iodide staining based flow cytometry (reference value: 94.1%); type: functional; details: read-out: Activity

Compound: C=C1CC[C@@H](C(=C)C)[C@@H]2C=C(C)C(=O)C3=C(C(=O)[C@@H](C)[C@H]3O)[C@@H]12
- Activity (RKO [1]): 25.76%
- Activity (RKO [2]): 21.5%
- Activity (RKO [3]): 0.811%
- Activity (RKO [4]): 27.6%
- Activity (RKO [5]): 37.68%
- Activity (RKO [6]): 44.03%
- Activity (RKO [7]): Active
- viability at 5.2 µM (RKO [8]): 9.5%
- Activity (RKO [9]): Dose-dependent effect
- Activity (RKO [10]): 12.1%
- IC50 (RKO [11]): 2.6 µM
- IC50 (LoVo): 14.5 µM
- viability at 2.6 µM (RKO [12]): 59.9%
- Activity (RKO [13]): Active
- Activity (RKO [14]): 18.3%
- Activity (RKO [15]): 0.404%
- Activity (RKO [16]): 38.18%
- Activity (RKO [17]): 68.2%
- Activity (RKO [18]): Active
- Activity (RKO [19]): Active
- Activity (RKO [20]): 36.06%

Compound: CC1=C2CC(C)(C)/C=C/C(=O)/C(C)=C\C3=C[C@H](C)C[C@]3(O2)C1=O [JATROPHONE]
- IC50 (RKO [11]): 8 µM
- IC50 (LoVo): 18.6 µM

Compound: CC(=O)O[C@H]1C2=C[C@@H](C)C(=O)[C@H]3[C@H]4[C@@H](C[C@@H](C)[C@]3(O)[C@H]2C[C@H]1C)C4(C)C
- growth inhibition (GI) (RKO [11]): inactive
- growth inhibition (GI) (LoVo): inactive

Compound: CC(=O)O[C@H]1/C2=C/[C@@H](C)C(=O)C[C@H]3[C@@H](/C=C(\C)C(=O)[C@H]2C[C@H]1C)C3(C)C
- growth inhibition (GI) (RKO [11]): inactive
- growth inhibition (GI) (LoVo): inactive

Compound: C=C1CC[C@H]2[C@@H](c3c(C)c(O)c4c(c31)C(=O)[C@@H](C)C4)C2(C)C
- growth inhibition (GI) (RKO [11]): inactive
- growth inhibition (GI) (LoVo): inactive

Compound: C=C1CC[C@H]2[C@@H](c3c(C)c(O)c4c(c31)C(=O)[C@H](C)C4)C2(C)C
- growth inhibition (GI) (RKO [11]): inactive
- growth inhibition (GI) (LoVo): inactive

Compound: CC(=O)O[C@H]1/C2=C/[C@@H](C)C(=O)C[C@H]3[C@@H](C[C@@H](C)C(=O)[C@H]2C[C@H]1C)C3(C)C
- growth inhibition (GI) (RKO [11]): inactive
- growth inhibition (GI) (LoVo): inactive

Compound: C=C(C)[C@@H]1/C=C/[C@@H](C)C(=O)[C@H]2C[C@@H](C)[C@@H](OC(C)=O)/C2=C/[C@@H](C)C(=O)C1
- growth inhibition (GI) (RKO [11]): inactive
- growth inhibition (GI) (LoVo): inactive

Compound: C=C(C)[C@@H]1/C=C/[C@@H](C)C(=O)[C@H]2C[C@@H](C)[C@@H](OC(C)=O)/C2=C/[C@](C)(O)C(=O)C1
- growth inhibition (GI) (RKO [11]): inactive
- growth inhibition (GI) (LoVo): inactive

Compound: C/C1=C/C2=C(C[C@H](C)C2)C(=O)[C@@]2(C)C(=O)CC(C)(C)[C@@H]2CC1=O
- growth inhibition (GI) (RKO [11]): inactive
- growth inhibition (GI) (LoVo): inactive

Compound: O=c1[nH]cc(F)c(=O)[nH]1 [FLUOROURACIL]
- viability at 20.4 µM (RKO [21]): 51.7%
- Activity (RKO [22]): 11.6%
- Activity (RKO [23]): 20.8%
- Activity (RKO [24]): 66.4%
- Activity (RKO [25]): 15.97%
- IC50 (RKO [11]): 10.2 µM
- Activity (RKO [26]): 36.7%
- Activity (RKO [27]): 62.56%
- IC50 (LoVo): 11.5 µM
- Activity (RKO [28]): 21.48%
- Activity (RKO [29]): 0.065%
- Activity (RKO [30]): 9.75%
- Activity (RKO [31]): 0.289%
- Activity (RKO [32]): 21.47%
- Activity (RKO [33]): 12.12%
- viability at 10.2 µM (RKO [34]): 69.2%

Compound: C=C(C)[C@@H]1/C=C/[C@@H](C)C(=O)[C@H]2C[C@@H](C)[C@@H](O)/C2=C/[C@@H](C)C(=O)C1
- growth inhibition (GI) (RKO [11]): inactive
- growth inhibition (GI) (LoVo): inactive

Compound: C/C1=C/[C@]23O[C@H]2[C@H](C)CC3C(=O)[C@]2(C)C(=O)CC(C)(C)[C@H]2CC1=O (stereo not given in full)
- growth inhibition (GI) (RKO [11]): inactive
- growth inhibition (GI) (LoVo): inactive

Compound: C/C1=C/C2=C(C[C@@H](C)C2)C(=O)[C@@]2(C)C(=O)CC(C)(C)[C@@H]2CC1=O
- growth inhibition (GI) (RKO [11]): inactive
- growth inhibition (GI) (LoVo): inactive

Compound: C=C(C)[C@@H]1/C=C/[C@@H](C)C(=O)[C@H]2C[C@@H](C)[C@@H](OC(C)=O)[C@H]2/C=C(/C)C(=O)C1
- growth inhibition (GI) (RKO [11]): inactive
- growth inhibition (GI) (LoVo): inactive

Compound: CC(=O)O[C@H]1/C2=C/[C@@H](C)C(=O)C[C@H]3[C@@H](/C=C(\C)C(=O)[C@@]2(O)C[C@H]1C)C3(C)C
- growth inhibition (GI) (RKO [11]): inactive
- growth inhibition (GI) (LoVo): inactive
